# Laboratory results reported in ChEMBL document CHEMBL1122841, “Structure-activity relationships among benextramine-related tetraamine disulfides at peripheral alpha-adrenoreceptors” (J Med Chem, 1985).
# Molecular target: Adrenergic receptor alpha (Rattus norvegicus) (UniProt P15823+P23944+P43140+P22086+P19328+P22909)
# Assay: Antagonistic blocking activity at alpha adrenergic receptor by NE induced contractions of the epididymal portion of isolated rat vas deferens at the dose of 20 uM
# Type: functional, tissue-based
# Design: scale not given: the % may be the effect or the level left
# Summary of the method: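 Epididymal portion of isolated rat vas deferens under 1.0 g tension in PSS (mM: NaCl 118, KCl 4.7, CaCl2 2.52, MgCl2 3.57, KH2PO4 1.54, NaHCO3 12.5, glucose 11.1). Antagonist at 20 µM for 30 min, then 30-min wash. Value is the percent decrease of maximum contraction to 100 µM NE versus control, mean ± SEM; n = 3–7.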
row,Structure (SMILES),Activity [%]
1,Cn1cccc1CNCCCCCCNCCSSCCNCCCCCCNCc1cccn1C,100
2,c1ccc2ncc(CNCCCCCCNCCSSCCNCCCCCCNCc3cnc4ccccc4c3)cc2c1,36
3,COc1cc(CNCCCCCCNCCSSCCNCCCCCCNCc2cc(OC)c(OC)cc2[N+](=O)[O-])c([N+](=O)[O-])cc1OC,47
4,c1ccc2c(CNCCCCCCNCCSSCCNCCCCCCNCc3ccnc4ccccc34)ccnc2c1,32
5,COc1ccc(CNCCCCCCNCCSSCCNCCCCCCNCc2ccc(OC)c(OC)c2[N+](=O)[O-])c([N+](=O)[O-])c1OC,27
6,c1coc(CNCCCCCCNCCSSCCNCCCCCCNCc2ccco2)c1,100
7,c1cncc(CNCCCCCCNCCSSCCNCCCCCCNCc2cccnc2)c1,13
8,Brc1ccc(CNCCCCCCNCCSSCCNCCCCCCNCc2ccc(Br)cc2)cc1,34
9,c1ccc(CNCCCCCCNCCSSCCNCCCCCCNCc2ccccn2)nc1,78
10,CS(=O)(=O)c1ccccc1CNCCCCCCNCCSSCCNCCCCCCNCc1ccccc1S(C)(=O)=O,35
11,O=[N+]([O-])c1cc(O)c(O)cc1CNCCCCCCNCCSSCCNCCCCCCNCc1cc(O)c(O)cc1[N+](=O)[O-],99
12,Clc1cccc(CNCCCCCCNCCSSCCNCCCCCCNCc2cccc(Cl)c2)c1,46
13,c1cc(CNCCCCCCNCCSSCCNCCCCCCNCc2ccncc2)ccn1,11
14,Fc1ccc(CNCCCCCCNCCSSCCNCCCCCCNCc2ccc(F)cc2)cc1,100
15,COc1cccc([N+](=O)[O-])c1CNCCCCCCNCCSSCCNCCCCCCNCc1c(OC)cccc1[N+](=O)[O-],42
16,CSc1ccccc1CNCCCCCCNCCSSCCNCCCCCCNCc1ccccc1SC,66
17,c1c[nH]c(CNCCCCCCNCCSSCCNCCCCCCNCc2ccc[nH]2)c1,100
18,Clc1ccc(CNCCCCCCNCCSSCCNCCCCCCNCc2ccc(Cl)cc2)cc1,50
19,COc1c(C)cccc1CNCCCCCCNCCSSCCNCCCCCCNCc1cccc(C)c1OC,59
20,O=[N+]([O-])c1cccc(CNCCCCCCNCCSSCCNCCCCCCNCc2cccc([N+](=O)[O-])c2)c1,49
21,O=[N+]([O-])c1ccccc1CNCCCCCCNCCSSCCNCCCCCCNCc1ccccc1[N+](=O)[O-],51
22,Cc1ccc(CNCCCCCCNCCSSCCNCCCCCCNCc2ccc(C)o2)o1,100
23,Brc1cccc(CNCCCCCCNCCSSCCNCCCCCCNCc2cccc(Br)c2)c1,58

# Second part, the compound after the results:
row,Activity [%],Structure (SMILES)
1,39,Clc1ccc(CNCCCCCCNCCSSCCNCCCCCCNCc2ccc(Cl)c(Cl)c2)cc1Cl
2,27,c1ccc2cc(CNCCCCCCNCCSSCCNCCCCCCNCc3ccc4ccccc4c3)ccc2c1
3,54,Clc1ccc(CNCCCCCCNCCSSCCNCCCCCCNCc2ccc(Cl)cc2Cl)c(Cl)c1
4,44,Clc1cc(Cl)cc(CNCCCCCCNCCSSCCNCCCCCCNCc2cc(Cl)cc(Cl)c2)c1
5,41,O=[N+]([O-])c1ccc(CNCCCCCCNCCSSCCNCCCCCCNCc2ccc([N+](=O)[O-])cc2)cc1
6,55,Fc1ccccc1CNCCCCCCNCCSSCCNCCCCCCNCc1ccccc1F
7,58,Brc1ccccc1CNCCCCCCNCCSSCCNCCCCCCNCc1ccccc1Br
8,22,c1ccc2c(CNCCCCCCNCCSSCCNCCCCCCNCc3cccc4ccccc34)cccc2c1
9,80,c1csc(CNCCCCCCNCCSSCCNCCCCCCNCc2cccs2)c1
10,17,O=[N+]([O-])c1c(CNCCCCCCNCCSSCCNCCCCCCNCc2ccc(O)c(O)c2[N+](=O)[O-])ccc(O)c1O
11,17,c1cc(CNCCCCCCNCCSSCCNCCCCCCNCc2ccsc2)cs1
12,73,Fc1cccc(CNCCCCCCNCCSSCCNCCCCCCNCc2cccc(F)c2)c1
13,100,COc1ccccc1CNCCCCCCNCCSSCCNCCCCCCNCc1ccccc1OC [BENEXTRAMINE]

# Molecular target: Adrenergic receptor alpha
# Assay: Inhibitory activity against alpha adrenergic receptor
# Type: protein assay
row,Structure (SMILES),IC50 [µM]
1,c1c[nH]c(CNCCCCCCNCCSSCCNCCCCCCNCc2ccc[nH]2)c1,0.9

# Molecular target: Adrenergic receptor alpha
# Assay: Inhibitory activity against alpha adrenergic receptor in rat
row,Structure (SMILES),IC50 [µM]
1,COc1ccccc1CNCCCCCCNCCSSCCNCCCCCCNCc1ccccc1OC [BENEXTRAMINE],4.02

# Species: Rattus norvegicus
# Assay: Antimuscarinic activity against carbachol induced response in rat jejunum
# Type: functional
# Summary of the method: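 Rat jejunum under 1.0 g tension in the same PSS, stabilised with submaximal agonist doses. Cumulative carbachol curves used about 3-fold steps and force-transducer recording. After about 15 min rest, antagonist (10–100 µM) was incubated 30 min and the curve repeated. Dose ratios were taken before and after a 30-min wash; mean ± SEM of 5–6 observations.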
row,Structure (SMILES),Kb [µM]
1,c1c[nH]c(CNCCCCCCNCCSSCCNCCCCCCNCc2ccc[nH]2)c1,5.25
2,COc1ccccc1CNCCCCCCNCCSSCCNCCCCCCNCc1ccccc1OC [BENEXTRAMINE],2.01
